Experimental data of several laboratories.
Compare with care: the assays were run in different laboratories.
Target: Megakaryocyte-associated tyrosine-protein kinase (MATK, Homo sapiens, UniProt P42679)
Sequence (P42679 1-507, as in one of the studies): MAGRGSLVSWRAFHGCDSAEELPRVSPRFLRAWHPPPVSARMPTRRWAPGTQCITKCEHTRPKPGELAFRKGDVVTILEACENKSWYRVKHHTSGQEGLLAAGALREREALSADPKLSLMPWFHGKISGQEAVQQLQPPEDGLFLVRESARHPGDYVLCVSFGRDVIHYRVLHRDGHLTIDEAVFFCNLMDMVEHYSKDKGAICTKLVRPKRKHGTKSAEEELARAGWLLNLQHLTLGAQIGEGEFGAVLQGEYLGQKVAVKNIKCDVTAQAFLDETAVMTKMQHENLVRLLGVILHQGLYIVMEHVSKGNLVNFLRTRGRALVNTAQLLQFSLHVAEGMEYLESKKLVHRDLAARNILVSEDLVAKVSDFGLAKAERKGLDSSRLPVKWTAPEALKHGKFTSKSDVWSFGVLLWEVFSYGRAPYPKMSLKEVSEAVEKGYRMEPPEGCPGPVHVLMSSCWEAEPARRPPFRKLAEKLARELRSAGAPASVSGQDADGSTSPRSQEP

Compound	test	conditions	remaining binding [%]
Nc1ncc2c(n1)-c1c([nH]c3ccc(C#CC4CC4)cc13)CCCC2	binding, competition with immobilised ligand	1 µM	100
C[C@H]1CCN(c2nccc(-c3cnn4ncccc34)n2)C1	binding	1 µM	90
O=C(Nc1c[nH]nc1C(=O)NC1CCNCC1)c1cc(F)cc(F)c1	binding, competition with immobilised ligand	1 µM	84
O=C(c1ccc(Nc2ncc(Cl)c(-c3cc4ccccc4s3)n2)cc1)N1CCC(N2CCCC2)CC1	binding, competition with immobilised ligand	1 µM	47
CNC(=O)[C@@H]1CC[C@@H](n2c(-c3ccc4cnccc4c3)nc3ccc(C(=O)NCc4cccc(C(N)=O)c4)cc32)C1	binding, competition with immobilised ligand	1 µM	100
C=CC(=O)N1CCC(C(=O)NCC(=O)N2CCN(c3nc(-c4cnc(N)nc4C(F)F)nc(N4CCOCC4)n3)CC2)CC1	binding, competition with immobilised ligand	1 µM	78
CN(CCCC(F)(F)F)c1nccc(-c2cnn3ncccc23)n1	binding	1 µM	72
COc1ncc2cc3ccccc3nc2c1C#N	cell-free assay, competition with immobilised ligand	5 µM	100
O=C1CCc2cc(Nc3cc(OC4CCOCC4)c([N+](=O)[O-])cc3Cl)ccc2N1	cell-free assay, competition with immobilised ligand	1 µM	100
N[C@@H]1CCN(c2nccc(-c3cnn4ncccc34)n2)C1	binding	1 µM	100
Cc1cc(NC(=O)c2cccc(S(F)(F)(F)(F)F)c2)cc(-n2ccn3nc(-c4cccnc4)cc23)c1	cell-free assay, competition with immobilised ligand	1 µM	100
O=C(NCCCN1CCOCC1)c1ccc(Nc2ncc(Cl)c(-c3ccc(Cl)s3)n2)cc1	binding, competition with immobilised ligand	1 µM	48
CS(=O)(=O)N1CCCC(NC(=O)[C@H](CCC2CCCCC2)NC(=O)c2ccc(CNc3ncnc4c3nnn4-c3ccccc3)cc2)C1 (some centres unmarked)	cell-free assay, competition with immobilised ligand	0.1 µM	100
CN(C)c1ncc(F)c(-c2cnn3ncccc23)n1	binding	1 µM	79
O=C(Nc1cnc(Oc2ccc(F)cc2)nc1)N1CCc2ncccc2[C@@H]1c1ccc(F)cc1	cell-free assay, competition with immobilised ligand	1 µM	80
CN(C)c1nccc(-c2cnn3ncccc23)n1	binding	1 µM	100
CCCOc1ccc([C@@H]2[C@@H](C(=O)O)[C@H](c3ccc4c(c3)OCO4)CN2CC(=O)Nc2c(CC)cccc2CC)cc1	cell-free assay, competition with immobilised ligand	1 µM	90
Cc1cnc(Nc2ccc(C(=O)N3CCC(N4CCCC4)CC3)cc2)nc1-c1cc2ccccc2s1	binding, competition with immobilised ligand	1 µM	30
F[C@@H]1CCN(c2nccc(-c3cnn4ncccc34)n2)C1	binding	1 µM	80
O=C(N[C@H]1CCCCC/C=C\C2C[C@@]2(C(=O)O)NC(=O)[C@@H]2C[C@@H](Oc3ccncc3)CN2C1=O)OC1CCCC1 (some centres unmarked)	binding, competition with immobilised ligand	1 µM	41
